A selection: hits, their analogues and other compounds. The true share with any hit is near 2.3%.
TRPC6 act = activates the mouse TRPC6 cation channel. B-score at 10 µM. 310,000 tested, 0.13% active. HEK293-TRPC6 membrane potential dye fluorescence; active compounds read high. Q61143;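 active = B-score of the integrated fluorescence ratio above library mean plus 3 SD, and starting fluorescence ratio within library mean plus 5 SD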;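 note: higher score means more depolarization so channel activation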
Target sequence (Q61143 whole entry, looked up): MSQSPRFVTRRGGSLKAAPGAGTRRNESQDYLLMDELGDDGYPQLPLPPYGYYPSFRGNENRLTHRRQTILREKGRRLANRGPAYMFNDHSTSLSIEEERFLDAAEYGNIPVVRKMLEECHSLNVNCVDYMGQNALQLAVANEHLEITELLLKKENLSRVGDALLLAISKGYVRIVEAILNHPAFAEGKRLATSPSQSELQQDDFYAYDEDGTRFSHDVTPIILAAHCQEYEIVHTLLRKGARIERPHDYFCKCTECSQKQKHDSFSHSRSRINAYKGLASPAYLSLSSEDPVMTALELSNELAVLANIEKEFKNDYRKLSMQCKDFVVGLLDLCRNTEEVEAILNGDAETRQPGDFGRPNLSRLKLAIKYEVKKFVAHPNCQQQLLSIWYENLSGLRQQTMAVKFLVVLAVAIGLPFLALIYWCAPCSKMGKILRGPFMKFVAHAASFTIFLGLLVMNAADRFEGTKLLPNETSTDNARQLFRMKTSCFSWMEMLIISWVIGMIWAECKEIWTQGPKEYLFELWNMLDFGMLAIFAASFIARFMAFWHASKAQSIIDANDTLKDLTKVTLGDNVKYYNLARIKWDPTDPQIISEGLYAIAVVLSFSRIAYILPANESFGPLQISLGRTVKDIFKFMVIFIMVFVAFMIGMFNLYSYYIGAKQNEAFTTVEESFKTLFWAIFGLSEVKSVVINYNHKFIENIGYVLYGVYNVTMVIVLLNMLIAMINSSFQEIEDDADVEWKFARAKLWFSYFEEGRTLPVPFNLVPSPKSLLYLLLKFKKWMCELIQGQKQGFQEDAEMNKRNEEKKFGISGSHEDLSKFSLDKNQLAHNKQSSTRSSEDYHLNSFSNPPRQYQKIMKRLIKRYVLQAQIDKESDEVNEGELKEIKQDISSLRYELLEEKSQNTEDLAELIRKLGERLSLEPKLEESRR
TRPC4 block = inhibitors of mouse TRPC4 channel; B-score at 10 µM; Q9QUQ5; 300,000 tested, 0.39% active; HEK293 TRPC4beta/mu-opioid, DAMGO-evoked Fluo4 calcium flux; active compounds read low; AID 2247;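 active = B-score over 3 SD under the library average, no early fluorescence shift, positive overall ratio signal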
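Material: HEK293 cells with stable TRPC4beta plus mu-opioid receptor expression / Probe or stimulus: DAMGO in two steps, submaximal then maximal / Compound: single concentration per test compound / Technique: kinetic Fluo4 fluorescence imaging of calcium influx / Read-out: per-well B score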
TRPC6 inh = blocks the mouse TRPC6 cation channel; Q61143; HEK293-TRPC6, membrane potential dye, ACh-evoked depolarization; active compounds read low; B-score at 10 µM; 310,000 tested, 1.1% active;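 active = B-score under library mean minus 3 SD, initial fluorescence not abnormally high, positive integrated signal ratio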;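 note: B-score derived from integrated fluorescence ratio over the kinetic read; more negative B-score means stronger inhibition of depolarization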
TRPC4 potent = TRPC4 (mouse) allosteric potentiation; Q9QUQ5; HEK293 TRPC4beta/mu-opioid, DAMGO EC20, Fluo-4 Ca2+ flux; active compounds read high; B-score at 10 µM; 310,000 tested, 0.42% active;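 active = B-score of calcium response area above 5 SD of library B-scores, with initial fluorescence ratio within 5 SD of library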
TRPC4 act = opens the mouse TRPC4 cation channel; AID 2237; 310,000 tested, 0.49% active; B-score at 10 µM; HEK293 TRPC4beta/mu-opioid, Fluo4 calcium fluorescence; active compounds read high; Q9QUQ5;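 active = B-score above 5 SD of library B-scores, and initial fluorescence ratio not above library mean plus 5 SD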;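 note: positive B-score marks a calcium rise read as TRPC4 activation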
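System: HEK293 cells stably co-expressing mouse TRPC4beta and mu-opioid receptor; Schedule: Fluo4 dye loading 45 min at room temperature, 110 s recording; Detection: Fluo4 fluorescence, kinetic; Evaluation: B-scored integrated calcium fluorescence ratio; Controls: buffer (low) and maximal DAMGO (high).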
TRPC4 spec 2 = second selectivity test of TRPC6 inhibitors: effect on mouse TRPC4; 920 tested, 42% active; HEK293 TRPC4/MOR, membrane potential dye fluorescence; channel activated by saturating DAMGO dose; shares compounds with TRPC6 inh; AID 2776; inhibition, % at 10 µM;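 active = compounds whose fluorescence signal differed from control wells by over 3 SD, either direction, in both duplicate plates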
TRPC4 spec = tests whether TRPC6 inhibitors also affect mouse TRPC4; HEK293 TRPC4/mu-opioid, membrane potential fluorescence; activity change, negative = inhibition, % at 10 µM; shares compounds with TRPC6 inh; 920 tested, 61% active;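 active = rise or fall in signal beyond 3 SD of buffer-only wells in both replicate plates, either sign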;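 note: integrated kinetic ratio of fluorescence range over baseline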
HEK293 MPD ctr 2-1 = second counter-screen for TRPC6 inhibitors: parental HEK293 cells; shares compounds with TRPC6 inh; AID 2779; signal change vs control, % at 10 µM; 920 tested, 31% active; parental HEK293 membrane potential dye fluorescence; maximal acetylcholine challenge after compound addition;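 active = membrane potential signal moving either way by over 3 SD of the maximum-effect control, in both duplicate plates, meaning non-specific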
HEK293 MPD ctr-1 = checks TRPC6 inhibitor effects in parental HEK293 cells; membrane potential signal change, % at 10 µM; AID 2780; 920 tested, 60% active; shares compounds with TRPC6 inh; parental HEK293 membrane potential dye fluorescence;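 active = membrane potential signal shifting up or down by more than 3 SD of buffer-only wells, on both duplicate plates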
HEK293 MPD ctr-2 = counter-screen for TRPC6 modulators: effect in parental HEK293 cells. membrane potential dye fluorescence. shares compounds with TRPC6 inh. 2,400 tested, 51% active. membrane potential signal change, % at 10 µM. AID 488924;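 active = membrane potential signal moves up or down beyond 5 SD from buffer-only wells, on both duplicate plates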
HEK293 MPD ctr 2-2 = second check of TRPC6 modulator effects in parental HEK293 cells | shares compounds with TRPC6 inh | membrane potential dye fluorescence; after compound, maximal acetylcholine stimulation | inhibition, % at 10 µM | 2,400 tested, 14% active | AID 488926;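 active = membrane potential signal drops by more than 5 SD from the mean control signal, in both duplicate plates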
TRPC4/MOR mod = mouse TRPC4 off-target activity of TRPC6 modulators. percent change from control (negative = decrease, positive = increase), % at 10 µM. shares compounds with TRPC6 inh. 2,400 tested, 69% active. HEK293 TRPC4/mu-opioid, membrane potential fluorescence;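 active = membrane potential signal moved up or down beyond 5 SD of buffer control wells, in both duplicate plates, actives on both sides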
TRPC4/MOR inh 2 = mouse TRPC4 off-target activity of TRPC6 modulators, second screen. shares compounds with TRPC6 inh. HEK293 TRPC4/mu-opioid, membrane potential dye fluorescence; stimulated with maximal-effect DAMGO. inhibition, % at 10 µM. 2,400 tested, 55% active. AID 488928;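 active = drop in membrane potential signal beyond 5 SD of the control wells in both duplicate plates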;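 note: TRPC4 counter screen for TRPC6 hits run under conditions tuned for TRPC6 not TRPC4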
TRPC6 block conf = mouse TRPC6 inhibitor confirmation; inhibition, % at 10 µM; AID 488960; 3,300 tested, 43% active; shares compounds with TRPC6 inh; HEK293-TRPC6, membrane potential dye, ACh-evoked depolarization;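 active = fluorescence ratio falls more than 5 SD below the full-stimulation control mean, in both duplicate runs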;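 note: integrated fluorescence ratio of peak minus minimum over baseline after agonist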
TRPC6 act conf = mouse TRPC6 activator confirmation | activation, % at 10 µM | 2,800 tested, 11% active | shares compounds with TRPC6 inh | HEK293-TRPC6 membrane potential dye fluorescence, FDSS | AID 488961;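 active = ratio signal rise beyond 5 SD above unstimulated control wells' mean, seen in both duplicate runs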
Large screens that a line does not name were inactive (follow-up assays come after a bar, where shown).

CCCC(CCC)C(=O)OC1C[C@H]2CC[C@@H](C1)[N+]2(C)C (stereo partly specified)	TRPC6 inh -8.69 | TRPC4 spec 2 inactive | TRPC4 spec inactive | HEK293 MPD ctr 2-1 -30.0% | HEK293 MPD ctr-1 inactive | TRPC6 block conf 93.9% | TRPC6 act conf inactive
CCCCOC(=O)Nc1cc(C(=O)OC)ccc1C(=O)OC	none
Cc1ccc(-c2nnn(CC(=O)N3CCN(c4ccccc4)CC3)n2)o1	TRPC6 inh -5.3 | HEK293 MPD ctr-2 inactive | HEK293 MPD ctr 2-2 inactive | TRPC4/MOR mod inactive | TRPC4/MOR inh 2 inactive | TRPC6 block conf inactive | TRPC6 act conf inactive
CN1CCN(NC(=O)c2cccc(S(=O)(=O)N3CCCCCC3)c2)CC1	none
C/C(N)=C(/C#N)C(=O)COC(=O)c1ccccc1Cc1ccccc1	TRPC6 inh -8.26 | TRPC4 spec 2 inactive | TRPC4 spec -11.1% | HEK293 MPD ctr 2-1 inactive | HEK293 MPD ctr-1 inactive | TRPC6 block conf inactive | TRPC6 act conf inactive
COc1cc(/C=C2/C(=O)N(c3ccc(Br)cc3)N=C2C)cc(OC)c1OC	TRPC6 inh -5.4 | HEK293 MPD ctr-2 inactive | HEK293 MPD ctr 2-2 inactive | TRPC4/MOR mod inactive | TRPC4/MOR inh 2 inactive | TRPC6 block conf inactive | TRPC6 act conf inactive
CCOc1ccc(CN(C)C(=O)c2ccc3ccccc3n2)cc1	TRPC6 inh -5.8 | HEK293 MPD ctr-2 inactive | HEK293 MPD ctr 2-2 inactive | TRPC4/MOR mod inactive | TRPC4/MOR inh 2 inactive | TRPC6 block conf inactive | TRPC6 act conf inactive
COc1ccc(NC(=O)Cn2nnc(-c3ccccc3NS(=O)(=O)c3ccccc3)n2)cc1	none
COC(=O)c1ccc(/C=N/OCC(=O)NC2CCCC(C)C2C)cc1 (stereo unspecified)	none
CCOC(=O)c1cc2c(=O)n3ccccc3nc2n(Cc2ccccc2)c1=N	TRPC6 inh -7.88 | HEK293 MPD ctr-2 -146.5% | HEK293 MPD ctr 2-2 inactive | TRPC4/MOR mod -31.5% | TRPC4/MOR inh 2 41.5% | TRPC6 block conf inactive | TRPC6 act conf inactive
CCOC(=O)C1CCCN(C(=O)c2sc3nc(C)nc(N(CC)CC)c3c2C)C1 (stereo unspecified)	TRPC6 inh -5.2 | HEK293 MPD ctr-2 110% | HEK293 MPD ctr 2-2 inactive | TRPC4/MOR mod 22% | TRPC4/MOR inh 2 36% | TRPC6 block conf 38%

Compound activity deposited in PubChem BioAssay by Johns Hopkins Ion Channel Center.
